Assay outcomes: PubChem, The Scripps Research Institute Molecular Screening Center
An excerpt weighted towards active compounds, which were near 1.9% of everything screened.
CHRM4 PAM: human M4 muscarinic receptor positive allosteric modulators, primary screen, CHO-K1 cells, Fluo-8 calcium fluorescence | Muscarinic acetylcholine receptor M4 (Homo sapiens), P08173 | CHO-K1 hM4/Gqi5, ACh EC20; 0% = ACh EC20, 100% = maximal ACh | activation, % at 3 µM | 360,000 compounds, 0.4% hits | AID 624126, 2012;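 active means activation above its plate's cutoff, the mean activation of sample wells plus 3 SD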
M5 PAM: human M5 muscarinic receptor positive allosteric modulators, primary screen, CHO-K1 cells, Fluo-8 calcium fluorescence. Muscarinic acetylcholine receptor M5 (Homo sapiens), P08912. CHO-K1 hM5, ACh EC20 PAM; 0% = ACh EC20, 100% = ACh EC100. activation, % at 3 µM. 360,000 compounds, 0.3% hits. AID 624038, 2012;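 active means activation above the run cutoff, the mean activation of all test compounds plus 3 SD, cut at about 18% in these data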
Target sequence (P08912 whole entry, looked up): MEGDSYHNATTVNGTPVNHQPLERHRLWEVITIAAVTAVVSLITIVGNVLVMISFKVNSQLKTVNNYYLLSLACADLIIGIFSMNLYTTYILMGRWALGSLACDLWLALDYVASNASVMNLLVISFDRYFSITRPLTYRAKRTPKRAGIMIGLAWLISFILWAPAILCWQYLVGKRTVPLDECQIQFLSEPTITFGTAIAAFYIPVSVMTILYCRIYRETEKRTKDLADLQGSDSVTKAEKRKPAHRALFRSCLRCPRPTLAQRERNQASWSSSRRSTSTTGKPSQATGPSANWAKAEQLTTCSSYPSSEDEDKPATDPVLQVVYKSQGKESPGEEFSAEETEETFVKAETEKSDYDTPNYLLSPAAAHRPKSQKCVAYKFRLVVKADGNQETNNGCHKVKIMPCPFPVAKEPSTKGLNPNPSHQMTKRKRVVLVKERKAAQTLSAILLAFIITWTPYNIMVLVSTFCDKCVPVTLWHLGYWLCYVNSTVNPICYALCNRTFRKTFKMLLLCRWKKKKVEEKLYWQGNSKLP
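Assay system: CHO-K1 hM5 cells / Incubation: Fluo-8 loading 80 min at 37 °C plus 30 min room temperature / Technique: Fluo-8 calcium dye fluorescence, kinetic read / Repeats: single replicate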
CHRM5 agonist: human M5 muscarinic receptor agonists, primary screen, CHO-K1 cells, Fluo-8 calcium fluorescence | AID 624037, 2012 | 360,000 compounds, 0.19% hits | CHO-K1 hM5 cells; 0% DMSO wells, 100% maximal acetylcholine response | activation, % at 3 µM;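 active means activation above the run's mean over test compounds plus 3 SD, cut at about 23% in these data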;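 further: signal is peak over basal fluorescence ratio across the kinetic read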
CHRM4 agonist: human M4 muscarinic receptor agonists, primary screen, CHO-K1 cells, Fluo-8 calcium fluorescence. AID 624127, 2012. 360,000 compounds, 0.14% hits. Muscarinic acetylcholine receptor M4 (Homo sapiens), P08173. activation, % at 3 µM. CHO-K1 hM4/Gqi5; vehicle 0%, full acetylcholine response 100%;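 active means activation above the run mean over all test wells plus 3 SD, cut at about 32% in these data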;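 further: peak over basal fluorescence ratio per well then scaled between controls; 0% = DMSO wells and 100% = acetylcholine at EC100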
CHRM4 antagonist: human M4 muscarinic receptor antagonists, primary screen, CHO cells, Fluo-8 calcium fluorescence; AID 624125, 2012; 360,000 compounds, 0.73% hits; CHO-hM4 cells, ACh EC80; inhibition, % at 3 µM;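 active means inhibition above its plate's cutoff, the mean inhibition of sample wells plus 3 SD, cut at about 27% in these data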;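 further: 0% = acetylcholine EC80 with DMSO and 100% = DMSO without agonist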
M5 antag: human M5 muscarinic receptor antagonists, primary screen, CHO cells, Fluo-8 calcium fluorescence. Muscarinic acetylcholine receptor M5 (Homo sapiens), P08912. CHO-hM5 cells, ACh EC80. inhibition, % at 3 µM. 360,000 compounds, 0.59% hits. AID 624040, 2012;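 active means inhibition above a per-plate cutoff, the mean of that plate's test compounds plus 3 SD, cut at about 27% in these data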;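 further: 0% = acetylcholine EC80 with DMSO and 100% = DMSO without agonist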
* = called active by the depositor; + = active, no number.

SMILES	CHRM4 PAM	M5 PAM	CHRM5 agonist	CHRM4 agonist	CHRM4 antagonist	M5 antag
Cn1c(COc2ccccc2O)[n+](C)c2ccccc21	-1.4	-1.8	-5.0	1.6	-14.1	8.5
CC(=O)Nc1c(O)nc(SCC(=O)N2CCCCC2)[nH]c1=O	22.9*	5.3	0.7	1.1	-6.5	-2.7
COc1ccc(NC(=S)NCc2cccnc2)cc1OC	23.4*	19.6*	-0.8	3.8	-11.1	-10.8
C/C(=N\NC(=O)CNC(=O)c1cccc(F)c1)c1ccc2ccccc2c1	-10.5	-7.3	-4.8	-1.1	39.7*	22.7
CCN(CC)CCNC(=O)c1ccc(NC(C)=O)cc1	2.1	-1.6	0.1	1.8	-14.3	1.3
CC(=O)C1(O)CCC2C3CC(C)C4=CC(=O)CCC4(C)C3CCC21C (centres undefined)	-7.0	-0.8	-0.1	4.3	44.0*	-8.1
CCCNS(=O)(=O)c1cc2c(cc1Br)CCN2C(=O)CC	6.5	22.6*	0.5	1.2	-13.8	4.1
Fc1ccc2nc(C3CCCCN3Cc3nc(CC4CC4)no3)[nH]c2c1 (centres undefined)	9.4	26.9*	3.5	5.8	-6.7	9.0
CC1CCCCC12NC(=O)N(CC(=O)OCc1cccc(F)c1)C2=O (centres undefined)	1.7	1.9	3.1	3.2	3.9	2.2
CC1=NOC(=O)/C1=C\c1ccc(-c2ccc(Br)cc2)o1	-10.8	-17.1	-5.0	10.2	34.5*	31.5*
Cc1ccc(C)c(N2C(=O)CN=C2Nc2ccccc2Cl)c1	21.7*	14.3	-0.3	0.8	-0.3	-11.8
CCN(CC)CCNC(=O)C12CC3CC(CC(C3)C1)C2	-13.1	-3.6	-7.1	0.1	41.8*	-2.7
COc1ccc(-c2csc(NC(=O)Cc3ccccc3F)n2)cc1OC	-21.1	-13.7	-2.4	8.5	44.9*	26.5
COc1ccc(NC(=O)C2CCCNC2)cc1OCC(C)C (centres undefined)	-0.6	-1.6	-6.3	0.5	7.4	4.2
CC(=O)OCCN(C)c1cc(SC(C)C)c2nonc2c1[N+](=O)[O-]	-3.5	-3.5	-0.1	2.4	-3.3	10.1
COc1ccc(-c2csc(NC(=O)CSC(C)C(=O)Nc3cc(C)on3)n2)cc1OC (centres undefined)	-0.9	-3.2	4.9	12.1	-5.2	-0.5
OC(c1ccccc1)c1ncc(-c2ccccc2F)[nH]1 (centres undefined)	5.9	3.0	-0.1	1.1	-4.5	-2.2
O=C(O)c1ccc(CNCc2cccc(Cl)c2Cl)cc1	27.6*	15.3	-4.2	2.2	-5.1	-13.2
COc1ccc(-c2nnc3n2N=C(C)CS3)cc1	-5.0	-2.2	0.0	-0.6	13.9	8.5
CCOC(=O)c1c(N/C=C(\C#N)c2nc(-c3ccc(OC(C)=O)cc3)cs2)sc2c1CCC2	15.0	22.6*	4.2	1.2	2.8	-12.2
Cc1ccc2[nH]c(=O)c3cc(C(=O)NCCC(C)C)sc3c2c1	0.1	1.6	-3.6	0.5	2.8	3.3
CCCCCC#CCN1CCN(C23CC4CC(CC(C4)C2)C3)CC1	-14.1	-15.9	-9.8	1.5	30.0*	10.0
Cc1cc(C)c(C(=O)CC(=O)c2cccnc2)c(C)c1	5.9	17.4	-1.1	-0.8	-8.2	12.2
CCOc1cc(/C=C/C(=O)c2ccc(OC)c(CN3CCOCC3)c2)cc(Br)c1O	-14.3	-5.8	10.5	33.3*	-0.3	4.7
CC(C)NC(=O)CN1CCN(C(=O)c2ccc3oc(CCCc4ccccc4)nc3c2)CC1	22.9*	2.8	-3.1	2.8	-4.5	5.9
